Source: PubChem
Only some compounds are listed: those with a hit (about 1.9% of all), similar ones and a draw of the others.
CCR6 antagonist = CCR6 receptor antagonists, primary screen, cell-based, CHO-K1, luminescence, beta-arrestin, uHTS; C-C chemokine receptor type 6 (Homo sapiens), P51684; CHO-K1 CCR6 PathHunter beta-arrestin, CCL20-stimulated; inhibition, % at 20 µM; 340,000 compounds, 0.49% hits; AID 493098, 2011;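 active = compounds whose inhibition of the agonist-driven luminescence signal at 20 µM reaches about 50%, limit read from the data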;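 note: cells stimulated with CCL20 at 14 nM final; plate controls were DMSO with CCL20 for no effect and DMSO without agonist for full effect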
Target sequence (P51684 whole entry, looked up): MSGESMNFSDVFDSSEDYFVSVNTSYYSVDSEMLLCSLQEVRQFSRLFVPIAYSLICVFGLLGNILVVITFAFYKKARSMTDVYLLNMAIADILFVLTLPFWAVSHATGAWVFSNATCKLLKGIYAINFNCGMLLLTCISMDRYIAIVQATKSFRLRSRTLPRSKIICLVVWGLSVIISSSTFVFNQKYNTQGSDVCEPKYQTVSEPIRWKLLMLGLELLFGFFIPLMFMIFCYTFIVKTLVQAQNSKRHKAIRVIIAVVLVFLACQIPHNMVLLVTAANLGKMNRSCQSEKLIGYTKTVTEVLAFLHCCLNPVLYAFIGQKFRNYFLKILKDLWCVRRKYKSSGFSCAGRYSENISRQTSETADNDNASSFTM
APJ antagonist = antagonists of human apelin receptor APJ, primary screen, CHO-K1 cells, beta-arrestin complementation, luminescence; AID 2521, 2010; 330,000 compounds, 0.32% hits; P35414; inhibition, % at 20 µM;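 active = inhibition above about 40% at 20 µM, limit read from the data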;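 note: cells challenged with 10 nM apelin-13 agonist together with compound; plate controls were apelin-13 plus DMSO wells for no effect and DMSO wells lacking apelin-13 for full effect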
CXCR6 inh = CXCR6 receptor inhibitors, primary screen, cell-based, beta-arrestin, luminescence, CHO-K1 PathHunter, 1536-well; inhibition, % at 20 µM; 360,000 compounds, 0.36% hits; C-X-C chemokine receptor type 6 (Homo sapiens), O00574; in the data active = inhibition above about 34%, passing the limit was not always enough;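 note: antagonist mode with CXCL16 agonist at 10 nM final; 0% = 10 nM CXCL16 with DMSO and 100% = unstimulated wells without agonist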
APJ ag = agonists of human apelin receptor APJ, primary screen, CHO-K1 cells, PathHunter beta-arrestin, luminescence; P35414; 0% DMSO wells, 100% apelin; activation, % at 20 µM; 330,000 compounds, 0.11% hits;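 active = activation more than six SD over the plate average, tested at 20 µM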;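 note: 0% = DMSO alone and 100% = apelin-13 at 10 nM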
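Assay system – PathHunter CHO-K1 APJ (AGTRL-1) beta-arrestin reporter cells · Compound – one dose, 20 µM compound, 1% DMSO · Timing – compound 90 min 25 °C, reagent 1 h · Measured by – luminescence from split beta-galactosidase complementation, Galacton Star/Emerald II substrate · Measure – beta-arrestin recruitment to APJ as agonist activity, luminescent signal · Benchmarks – DMSO vs Apelin-13 10 nM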
EBI2 antag = EBI2 receptor antagonists, beta-arrestin recruitment, primary screen, cell-based, luminescence, 7a,25-OHC stimulation, uHTS. 7a,25-OHC stimulated. inhibition, % at 5 µM. 360,000 compounds, 0.81% hits. G-protein coupled receptor 183 (Homo sapiens), P32249; in the data active = inhibition above about 38%;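 note: enzyme fragment complementation signal reports receptor beta-arrestin coupling in cells; 0% = agonist plus DMSO wells and 100% = wells without agonist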
H9c2 TAG inh = inhibitors of triacylglycerol accumulation, primary screen, cell-based, uHTS, fluorescence, H9c2; inhibition, % at 12.5 µM; AID 651582, 2012; H9c2 cells, Nile Red lipid (TAG) fluorescence; cells loaded with 200 µM oleic acid; 230,000 compounds, 0.66% hits;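 active = pattern-corrected inhibition of lipid staining of at least 50% with the nuclear-stain viability signal not falling by more than 50%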;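 note: 0% = DMSO wells and 100% = triacsin C control wells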
EBI2 conf = EBI2 antagonist hit retest, beta-arrestin, confirmation, cell-based, single concentration, luminescence, 7a,25-OHC stimulation. 7a,25-OHC antagonism. shares compounds with EBI2 antag. 2,400 compounds, 29% hits. inhibition, % at 5 µM. AID 651997, 2013;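 active = inhibition of at least 50%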
EBI2 ag = EBI2 agonist activity of antagonist hits, confirmation, counter-screen for EBI2 antagonist project, cell-based, single concentration, agonist mode, luminescence. shares compounds with EBI2 antag. EBI2-expressing cells, 60 min; 0% vehicle, 100% 7α,25-dihydroxycholesterol control. activation, % at 5 µM. 2,400 tested, under 10 active. AID 652000, 2013;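 active = activation of at least 50%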
bGal cs = E. coli beta-galactosidase enzyme inhibition, confirmation, counter-screen for EBI2 antagonist project, biochemical, luminescence, single concentration; shares compounds with EBI2 antag; purified beta-galactosidase, luminescent Galacton Star, 15 min; inhibition, % at 5 µM; 2,400 compounds, 1% hits; AID 652176, 2013;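 active = replicate-average signal at least 3 plate SD below neutral wells, shown as high inhibition, flagging enzyme-inhibiting false positives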;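 note: 0% = DMSO wells with enzyme and 100% = wells lacking enzyme; higher means stronger loss of beta-gal luminescence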
* hit, by the source's call; nt = no result given.

SMILES	CCR6 antagonist	APJ antagonist	CXCR6 inh	APJ ag	EBI2 antag	H9c2 TAG inh	EBI2 conf	EBI2 ag	bGal cs
COc1cc2nc(C3CCC3)nc(N3CCN(c4ccccc4OC)CC3)c2cc1OC	14	-7	9	3	46*	nt	36	2	-6
CN1CCN(C(=S)NC(=O)/C=C/c2ccccc2)CC1	-3	16	4	-2	2	nt	nt	nt	nt
O=C(/C=C/c1ccc(Cl)cc1)NCc1cccs1	17	-35	5	-1	53*	nt	53*	-1	-9
CCCCCCCCCCCCCCCC(=O)NCCc1c[nH]c2ccccc12	10	-73	-1	-1	17	nt	nt	nt	nt
O=C(N/N=C/c1ccc(F)cc1)c1sccc1OCc1ccc(F)cc1	18	7	3	-5	4	-7	nt	nt	nt
O=c1ccn([C@@H]2O[C@H](CNCC3=Cc4cc(O)ccc4OC3)[C@@H](O)[C@H]2O)c(=O)[nH]1	-1	nt	1	nt	-1	-8	nt	nt	nt
CCNc1nc(SC(C)C(=O)Nc2ccccc2)nc(N2CCOCC2)n1 (centres undefined)	10	0	-3	3	-1	31	nt	nt	nt
CCOC(=O)N1CCN(C(=O)/C=C/c2ccc(C(C)(C)C)cc2)CC1	11	-9	-4	-1	62*	22	53*	1	8
O=C1c2ccccc2C(=O)N1CCc1ccccn1	3	7	4	-4	-4	nt	nt	nt	nt
Cc1ccc(CNC(=O)c2oc3ccc(S(=O)(=O)N4CCOCC4)cc3c2C)cc1	-4	-8	-5	9	35	nt	nt	nt	nt
COCCOC(=O)c1c(NC(=O)COC(=O)Cc2cccc(OC)c2)sc(C(N)=O)c1C	10	13	0	-10	44*	-1	17	-2	-19
CSc1nnc(C)c(=O)n1COC(=O)c1ccc(S(=O)(=O)N2CCCC2)cc1	-1	2	7	-3	-1	nt	nt	nt	nt
CC1Sc2ccc(C(=O)Nc3ccccc3OC(F)F)cc2NC1=O (centres undefined)	-1	2	-4	-2	-10	-14	nt	nt	nt
O=C(/C=C/c1ccccc1)N1CCN(c2cccc(Cl)n2)CC1	10	5	2	-2	91*	0	82*	0	-20
O=C1Nc2ccc(Br)cc2C1=C1CCCCC1	-4	-5	-2	1	-9	0	nt	nt	nt
CCN1CCN(C(=O)c2cc3cc(Cl)ccc3[nH]2)CC1	3	13	-4	-5	84*	nt	67*	1	8
Cc1ccc(SCC(=O)N2CCN(S(=O)(=O)c3cccs3)CC2)cc1	8	5	-1	-3	76*	-3	49	-1	-8
COc1ccc(N2CCN(C(=O)c3cc4cc(Cl)ccc4[nH]3)CC2)cc1	-4	-25	-8	0	75*	nt	59*	2	6
CC(C)n1nnnc1C1c2ccccc2C(=O)N1C1CC1 (centres undefined)	nt	nt	-4	nt	-6	nt	nt	nt	nt
CCN(CC)S(=O)(=O)c1ccc2oc(C(=O)NC(C)C)c(C)c2c1	-3	0	-7	-7	1	-1	nt	nt	nt
